Compounds with a hit are over-represented: about 4.1% of the library has one in this group of screens.
KCNK3 inh = human KCNK3 channel inhibition, primary screen; hit rate 0.84% among 340,000; CHO-KCNK3 thallium flux, FluxOR fluorescence; hits give low values; O14649; B-score at 10 µM;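 active means B-score under library mean minus 4 SD, starting fluorescence ratio at most library mean plus 5 SD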;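 further: more negative B-score means stronger inhibition of thallium flux through KCNK3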
hERG protect = shields human hERG channel from block by proarrhythmic agents; Q12809; CHO-hERG, FluxOR thallium flux, dofetilide IC70 present; activation (rescue from dofetilide block), less the hit threshold, % at 10 µM; hit rate 0.51% among 310,000;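 active means activation above the mean of controls blocked by dofetilide plus 5 SD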;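 further: thallium influx through hERG after potassium depolarization seen as dye fluorescence rise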
KCNK9 inh = blocks the human KCNK9 two-pore domain potassium channel | HEK293 KCNK9, FluxOR thallium flux fluorescence; hits give low values | hit rate 1.2% among 310,000 | B-score at 10 µM | AID 488922;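 active means ratio B-score over 3 SD below the library mean, with starting fluorescence within 5 SD of its mean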;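 further: negative B-score means less thallium flux so channel inhibition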
KCNQ1 pot = potentiators or activators of human KCNQ1 potassium channel | P51787 | CHO-K1 KCNQ1, thallium flux FluxOR fluorescence; hits give high values | B-score at 10 µM | hit rate 0.35% among 310,000 | AID 2648;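 active means fluorescence ratio B-score, a plate-corrected score, at least three library SD, with initial intensity B-score within 5 SD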
Target sequence (P51787 whole entry, looked up): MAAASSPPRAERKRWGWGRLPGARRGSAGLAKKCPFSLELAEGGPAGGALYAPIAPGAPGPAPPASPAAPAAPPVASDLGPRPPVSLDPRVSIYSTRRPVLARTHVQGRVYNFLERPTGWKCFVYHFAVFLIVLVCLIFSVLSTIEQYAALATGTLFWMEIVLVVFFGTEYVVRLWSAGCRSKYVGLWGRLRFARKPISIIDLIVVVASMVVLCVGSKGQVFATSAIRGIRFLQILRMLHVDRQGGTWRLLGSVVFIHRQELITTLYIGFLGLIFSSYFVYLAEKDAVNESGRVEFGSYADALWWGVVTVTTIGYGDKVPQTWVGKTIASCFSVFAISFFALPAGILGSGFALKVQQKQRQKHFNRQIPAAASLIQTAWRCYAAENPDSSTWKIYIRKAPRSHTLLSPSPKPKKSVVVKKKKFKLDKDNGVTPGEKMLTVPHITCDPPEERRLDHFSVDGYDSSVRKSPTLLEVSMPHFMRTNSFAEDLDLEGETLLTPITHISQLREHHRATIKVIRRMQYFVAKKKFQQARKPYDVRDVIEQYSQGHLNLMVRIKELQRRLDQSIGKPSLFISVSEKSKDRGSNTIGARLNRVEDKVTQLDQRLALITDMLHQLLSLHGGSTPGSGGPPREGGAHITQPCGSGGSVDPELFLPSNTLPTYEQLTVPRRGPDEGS
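Assay system: CHO-K1 cells stably expressing KCNQ1. Medium: assay buffer for compound exposure, DMSO matched across wells. Timing: 37 °C overnight plating, 90-min dark dye load, 20-min compound pretreatment. Signal: kinetic FluxOR fluorescence, 10 s baseline plus 110 s post-stimulus.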
KCNQ1 inh = inhibitors of human KCNQ1 potassium channel; CHO-K1 KCNQ1, FluxOR thallium flux fluorescence; hits give high values; B-score at 10 µM; hit rate 1.3% among 310,000; AID 2642;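 active means compounds whose thallium flux B-score, printed positive for inhibition, exceeds three library SD while starting fluorescence stays within three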;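 further: channel opened by potassium depolarization with thallium stimulus after 20 min compound exposure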
KCC2 mod = modulates chloride dependent transport by human KCC2. KCC2 cells, thallium flux FluoZin-2 fluorescence. B-score of Tl+ flux slope (higher = more flux/activation; lower = inhibition) at 10 µM. Q9H2X9. hit rate 2.2% among 190,000;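 active means thallium flux slope and its plate-corrected score both differing from the plate sample mean at a set confidence after two filtering rounds, in either direction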;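 further: slope of fluorescence scaled to starting intensity during 10 to 20 s after thallium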
Numbers stand for hits; . = inactive; / = no result given.

SMILES | KCNK3 inh | hERG protect | KCNK9 inh | KCNQ1 pot | KCNQ1 inh | KCC2 mod
N#Cc1cccc(C(=O)OCC(=O)N2CCCc3ccccc32)c1 | . | . | . | . | . | /
CCOc1ccc(C(O)(c2ccccc2OC)C(CN2CCCC2)c2ccccc2)cc1 (centres undefined) | . | . | . | . | 11 | /
Cc1nc(Cc2nnc(SC(C)C(=O)Nc3cccc(C#N)c3)o2)cs1 (centres undefined) | . | . | . | . | . | /
OC(CNCc1ccc(Cl)cc1)(c1ccccc1)c1ccc(F)cc1 (centres undefined) | . | . | -7.6 | . | . | .
CCOC(=O)C1(Cc2cccc(Cl)c2)CCCN(C(=O)CCN2CCCC2=O)C1 (centres undefined) | . | . | . | . | . | /
O=C(Cc1cccs1)N[C@@H]1c2ccccc2CC[C@@H]1OCc1ccccc1 | . | / | / | / | / | /
Cc1cc(C)c2c(c1)/C(=N/NC(=S)Nc1ccc(F)cc1)CCC2 | . | . | . | . | . | 2.9
COc1ccc(OC)c(S(=O)(=O)Nc2ccc(O)c3ccccc23)c1 | . | 11 | . | . | . | .
Cc1ccc(N2CC(C(=O)Nc3ncc([N+](=O)[O-])s3)CC2=O)cc1 (centres undefined) | . | . | . | . | 6 | /
CCN1C[C@@H]2[C@@H]3C(=O)N(Cc4ccccc4)C(=O)[C@@H]3[C@](Cc3ccccc3)(C(=O)OC)N2C1=NC | . | / | / | / | / | /
O=C(NCCCCc1ccccc1)c1ccc(F)cc1 | . | . | . | . | . | /
CCOCCCNC(=O)/C(C#N)=C/c1ccc([N+](=O)[O-])o1 | . | . | . | . | 6 | .
Cc1ccc(-c2csc(/C(C#N)=C(\O)CCl)n2)cc1 | . | . | . | . | 6 | .
O=[N+]([O-])c1cccc(/C=N\N=C2c3ccccc3-c3ccccc32)c1O | . | . | . | . | . | .
Cc1ccccc1OCC(=O)Nc1ccc(N2CCN(C(=O)c3ccco3)CC2)cc1 | . | . | . | . | . | /
CCN1CCN(Cc2ccc(NC(=O)c3cc(NC(=O)c4cncc(-c5cccs5)c4)cc(OC)c3)cc2C(F)(F)F)CC1 | / | . | . | . | 8 | /
CCOC(=O)C(CSCC(=O)c1ccc(Br)cc1)NC(=O)OC(C)(C)C (centres undefined) | / | . | . | . | . | .
COc1ccc(N=C2S/C(=C\c3ccc(Cl)c([N+](=O)[O-])c3)C(=O)N2CCN(C)C)cc1 | . | . | . | . | 10 | /
CC(C(Sc1ccccc1N)c1ccccc1)[N+](=O)[O-] (centres undefined) | . | . | . | . | . | .
Cc1ccc(NC(=O)CSCC(=O)N2CCCc3ccccc32)cc1 | . | . | . | . | . | /
COc1ccccc1-c1nc(C#N)c(N2CCN(Cc3ccccc3)CC2)o1 | . | . | . | . | . | /
Cc1ccc(C)c(S(=O)(=O)Nc2ccc(C(=O)N3CCCCC3)cc2)c1 | . | . | . | . | . | /
NC(=O)C1CCN(C(=O)CSc2nc3ccccc3s2)CC1 | . | 5.6 | . | . | . | .
CCOc1ccc(NC(=O)CSc2nc3[nH]ncc3c(=O)n2-c2ccccc2OC)cc1 | . | . | . | . | . | .
CC(=O)Nc1ccc(S(=O)(=O)Nc2nc3ccccc3nc2N2CCc3ccccc3C2)cc1 | . | . | . | . | . | .
SMILES | KCNK3 inh | hERG protect | KCNK9 inh | KCNQ1 pot | KCNQ1 inh | KCC2 mod
N#C/C(=C/c1ccc(N2CCOCC2)o1)C(=O)NC1CCCCC1 | . | . | . | . | 7 | .
O=Cc1ccc(-c2cc(Cl)ccc2Cl)[nH]1 | . | . | -6.66 | . | . | .
COc1ccc(OCc2cc(C(=O)N3CCCCCCC3)no2)c(Cl)c1 | . | . | . | . | . | /
CN(C)c1ccc(C(C(=O)NC2CCCCC2)N(Cc2ccco2)C(=O)c2snc(C(N)=O)c2N)cc1 (centres undefined) | . | . | . | . | . | /
Cc1ccccc1N=Nc1ccc(O)c2ncccc12 | . | . | . | . | . | 41.4
NC(CCC(=O)NC(CS)C(=O)NCC(=O)O)C(=O)O (centres undefined) | . | / | / | / | / | /
O=C(COc1ccccc1/C=C1\SC(=O)NC1=O)Nc1ccccc1 | . | . | . | . | . | -4.5
COc1ccc(C2(c3ccc(OC)cc3)NC(=O)N(CC(=O)Nc3ccc(OC(F)F)cc3)C2=O)cc1 | . | . | . | . | 9 | /
COc1ccc([C@@H]2C[C@H](c3ccccc3)Oc3cc(OC)c(OC)c(OC)c32)cc1 | . | . | -6.82 | . | . | .
CC1CCN(C(=O)COc2ccc3ccccc3c2Br)CC1 | . | . | . | . | . | /
CCc1ccccc1N1CC(C(=O)Nc2cc(S(=O)(=O)N3CCCC3)ccc2Cl)CC1=O (centres undefined) | . | / | / | / | / | /
COc1ccc(NC(=O)c2c(Nc3ccccc3)sc(C(=O)c3ccc(F)cc3)c2N)cc1 | . | . | . | . | . | .
CCc1ccc(OCc2nnc(-c3ccccc3Br)o2)cc1 | -9.34 | / | / | / | / | /
COc1ccc(-c2oc3ccc(-c4ccc(OC)nc4)cc3c2C#CC2(O)CCCCC2)cc1 | . | 5.5 | . | . | . | /
CCOc1ccccc1C(=O)N[C@H](C(=O)OCc1cc(=O)oc2cc(C)ccc12)C(C)C | . | . | -6.72 | . | . | .
COc1ccc(/C=N/NC(=O)c2cc3c(ccc4ccccc43)o2)cc1OC | . | . | . | . | . | /
COc1ccc(CCN(C)C(=O)COc2cccc(-n3cnnn3)c2)cc1OC | . | / | / | / | / | /
C=CCCCCCCCCc1nc(=S)[nH][nH]1 | . | . | . | . | . | 64
CCc1nc(SCC(=O)Nc2cc(C)ccc2OC)c2c(C)c(C)sc2n1 | . | . | -7.7 | . | . | /
N#Cc1cc(C(=O)c2cc(F)ccc2O)cn(-c2nccs2)c1=O | . | . | . | . | 8 | .
CN1CCN(c2ccc(NC(=O)c3ccc(Cl)cc3)cn2)CC1 | . | 7.8 | . | . | . | .
CC(C)(C)c1ccc(C(=O)NC(=S)N2CCCC2)cc1 | . | . | . | . | . | /
CCCCCCCN1C(Nc2ccccc2)=NC[C@@H]1CC(C)C | . | . | . | . | 7 | /
COc1cccc(-c2nc3ccccc3c(=O)o2)c1 | . | . | . | . | . | .
COc1cccc(C(=O)O/N=C(\N)c2ccccn2)c1 | . | 5.2 | . | . | . | /
CCOc1ccccc1OCCCC(=O)Nc1cccc(-n2cnnn2)c1C | . | / | / | / | / | /
COCCOC(=O)C1=C(C)N=C2SCCC(=O)N2C1c1cccs1 (centres undefined) | . | 6.3 | . | . | . | .
O=C(N/N=C/c1cc(Br)ccc1O)c1ccncc1 | . | . | . | . | . | .
CC(C)CCn1c(=O)c2ccccc2n2c(CN3CCOCC3)nnc12 | . | . | . | . | . | .
